# Experimental data collected from several papers.
# Compare with care: the assays were run in different laboratories.
SMILES,test,system,setting,quantity,result
OC(c1ccc(F)cc1)C(F)(F)CCN1CCC(O)(c2ccc(Cl)cc2)CC1 (racemic),,PBS,"2 h, pH 7.4, 25 °C",kinetic solubility,3.4 µM
C#Cc1ccc2c(c1)C(c1ccccn1)=NCc1c(-c3cnco3)ncn1-2,,water,"90 min, 37 °C",kinetic solubility,517 µg/mL
CC(C)CCC[C@@H](C)[C@H]1CC[C@H]2[C@@H]3CC=C4C[C@@H](OCCCNC(=O)CCC(=O)NCCCC[C@H](NC(=O)[C@H]5CCCN5C(=O)[C@H](CCC(=O)O)NC(=O)[C@H](C)NC(=O)[C@@H](NC(=O)C[C@H](O)[C@H](CC(C)C)NC(=O)[C@H](CC(N)=O)NC(=O)[C@@H](NC(=O)[C@@H](N)CCC(=O)O)C(C)C)C(C)C)C(N)=O)CC[C@]4(C)[C@H]3CC[C@]12C,,aqueous buffer,pH 6.5,thermodynamic solubility,> 3000 µg/mL
Nc1ncc(-c2nc(N3CCOCC3)nc(N3CCOCC3)n2)c(C(F)F)n1,shake flask,FaSSIF,24 h,thermodynamic solubility,7.6 µM
CC[C@H](C)[C@H](NC(=O)[C@H](CO)NC(=O)[C@H](CCCNC(=N)N)NC(C)=O)C(=O)N[C@H]1CSSC[C@@H](C(=O)N[C@H](C(N)=O)[C@@H](C)O)NC(=O)[C@H](CCCNC(=N)N)NC(=O)[C@H](Cc2c[nH]cn2)NC(=O)[C@H](C)NC(=O)CNC(=O)[C@H](Cc2c[nH]c3ccccc23)NC(=O)[C@H](CC(=O)O)NC(=O)[C@H](CCC(N)=O)NC(=O)[C@H](Cc2ccc3ccccc3c2)NC(=O)[C@H](C(C)C)NC1=O,,PBS,pH 7.4,solubility,2170 µg/mL
O=C1C=C(N(Cc2ccc(Cl)nc2)CC(F)F)CO1,,water,pH 4,solubility,3200 µg/mL
CC(=O)N[C@@H](CC(N)=O)C(=O)N[C@@H](CC(N)=O)C(=O)N[C@@H](CC(C)C)C(=O)N[C@H]1CSSC[C@@H](C(=O)N[C@H](C(N)=O)[C@@H](C)O)NC(=O)[C@H](CCCNC(=N)N)NC(=O)[C@H](Cc2c[nH]cn2)NC(=O)[C@H](Cc2cccc3ccccc23)NC(=O)CNC(=O)[C@H](Cc2c[nH]c3ccccc23)NC(=O)[C@H](CC(=O)O)NC(=O)[C@H](CCC(N)=O)NC(=O)[C@H](Cc2c[nH]c3ccccc23)NC(=O)[C@H](C(C)C)NC1=O,,PBS,pH 7.4,solubility,270 µg/mL
CCCc1ccc(-c2ccc([C@@H](CO)C(=O)N[C@H](C)c3ccccc3)cc2)cc1,,PBS,pH 7.4,kinetic solubility,< 1 µM
CC[C@H](C)[C@H](NC(=O)[C@H](CO)NC(=O)[C@H](CCCNC(=N)N)NC(C)=O)C(=O)N[C@H]1CSSC[C@@H](C(=O)N[C@H](C(N)=O)[C@@H](C)O)NC(=O)[C@H](CCCNC(=N)N)NC(=O)[C@H](Cc2c[nH]cn2)NC(=O)[C@H](Cc2cccc3ccccc23)NC(=O)CNC(=O)[C@H](Cc2c[nH]c3ccccc23)NC(=O)[C@H](CC(=O)O)NC(=O)[C@H](CCC(N)=O)NC(=O)[C@H](Cc2c[nH]c3ccccc23)NC(=O)[C@H](C(C)C)NC1=O,,PBS,pH 7.4,solubility,390 µg/mL
Clc1ccc(CSc2nnc(-c3ccccn3)n2Cc2ccco2)cc1Cl,,aqueous buffer,pH 7.4,solubility,0.14 µg/mL
